Reference: ChEMBL document CHEMBL1144619, “The synthesis and biological evaluation of novel series of nitrile-containing fluoroquinolones as antibacterial agents” (Bioorg Med Chem Lett, 2007)
Values after ≈ are worked out from the molar mass of the structure shown.

What was measured:
Staphylococcus aureus [1] = test: Antibacterial activity against Staphylococcus aureus SA2552; type: functional
Staphylococcus aureus [2] = test: Antibacterial activity against Staphylococcus aureus UC76; type: functional
Moraxella catarrhalis = test: Antibacterial activity against Moraxella catarrhalis BC-3531; type: functional
Haemophilus influenzae = test: Antibacterial activity against Haemophilus influenzae HI3542; type: functional; settings: HI-3542
hERG (KCNH2) = hERG (KCNH2) (Homo sapiens, UniProt Q12809); test: Displacement of [3H]dofetilide from human ERG at 300 uM; settings: probe [3H]dofetilide
Outline: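 Radioligand filter-binding assay measuring displacement of [3H]-dofetilide from the hERG channel, run as in a patent protocol.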

Streptococcus pneumoniae [3] = test: Antibacterial activity against fluoroquinolone resistance Streptococcus pneumoniae SP3765; type: functional
Streptococcus pneumoniae [4] = test: Antibacterial activity against Streptococcus pneumoniae SV1; type: functional
[5] = target: Voltage-gated inwardly rectifying potassium channel KCNH2 (Homo sapiens, UniProt Q12809); test: Displacement of [3H]dofetilide from human ERG by fliter binding assay
[6] = Half life in rat at 1 mg/kg, iv; type: ADME, organism-based; set-up: dose 1 mg/kg, route intravenous; settings: in vivo
[7] = Volume of distribution in rat at 1 mg/kg, iv; type: ADME, organism-based; set-up: dose 1 mg/kg, route intravenous; settings: in vivo, read-out: Vdss
[8] = Cmax in rat at 5 mg/kg, po; type: ADME, organism-based; set-up: dose 5 mg/kg, route oral; settings: in vivo
[9] = Clearance in rat at 1 mg/kg, iv; type: ADME, organism-based; set-up: dose 1 mg/kg, route intravenous; settings: in vivo
Rattus norvegicus = test: AUC in rat at 1 mg/kg, iv; type: ADME, organism-based, Plasma; set-up: dose 1 mg/kg, route intravenous; settings: in vivo
[10] = Bioavailability in rat at 5 mg/kg, po; type: ADME, organism-based; settings: in vivo

Sequence of hERG (KCNH2) (Q12809 whole entry): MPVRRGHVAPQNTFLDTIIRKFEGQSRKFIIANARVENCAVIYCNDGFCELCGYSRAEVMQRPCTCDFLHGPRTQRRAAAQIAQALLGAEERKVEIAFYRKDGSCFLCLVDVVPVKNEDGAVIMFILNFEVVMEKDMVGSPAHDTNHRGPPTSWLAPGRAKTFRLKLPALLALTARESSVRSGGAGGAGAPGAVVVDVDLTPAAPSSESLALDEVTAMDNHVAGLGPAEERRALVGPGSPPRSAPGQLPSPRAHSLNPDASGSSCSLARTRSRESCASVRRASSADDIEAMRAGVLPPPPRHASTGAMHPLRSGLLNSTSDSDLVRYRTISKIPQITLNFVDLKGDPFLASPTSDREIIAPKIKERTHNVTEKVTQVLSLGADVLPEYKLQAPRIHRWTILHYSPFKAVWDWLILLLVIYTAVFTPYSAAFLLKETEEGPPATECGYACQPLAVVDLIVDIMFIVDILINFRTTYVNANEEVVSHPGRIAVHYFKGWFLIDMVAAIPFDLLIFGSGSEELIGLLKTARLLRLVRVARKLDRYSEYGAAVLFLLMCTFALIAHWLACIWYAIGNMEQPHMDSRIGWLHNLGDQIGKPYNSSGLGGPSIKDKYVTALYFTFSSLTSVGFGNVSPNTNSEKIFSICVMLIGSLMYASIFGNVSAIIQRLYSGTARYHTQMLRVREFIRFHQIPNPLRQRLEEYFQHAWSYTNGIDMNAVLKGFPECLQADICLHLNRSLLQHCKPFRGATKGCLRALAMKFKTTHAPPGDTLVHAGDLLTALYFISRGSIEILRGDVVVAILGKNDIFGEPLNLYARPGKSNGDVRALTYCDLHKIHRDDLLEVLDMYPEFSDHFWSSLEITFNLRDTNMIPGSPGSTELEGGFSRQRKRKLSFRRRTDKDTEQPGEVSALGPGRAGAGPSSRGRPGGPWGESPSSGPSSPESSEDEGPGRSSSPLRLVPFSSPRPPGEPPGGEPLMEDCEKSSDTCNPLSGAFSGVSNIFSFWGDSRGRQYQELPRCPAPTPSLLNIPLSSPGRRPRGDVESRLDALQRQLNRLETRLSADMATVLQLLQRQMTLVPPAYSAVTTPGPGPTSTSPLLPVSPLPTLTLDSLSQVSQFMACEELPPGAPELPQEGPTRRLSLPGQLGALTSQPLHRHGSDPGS
Sequence of Voltage-gated inwardly rectifying potassium channel KCNH2 (Q12809 whole entry): as above

| Compound | MIC (Staphylococcus aureus [1]) [µg/mL] | MIC (Staphylococcus aureus [2]) [µg/mL] | MIC (Moraxella catarrhalis) [µg/mL] | MIC (Haemophilus influenzae) [µg/mL] | inhibition at 300 µM (hERG (KCNH2)) [%] | MIC (Streptococcus pneumoniae [3]) [µg/mL] | MIC (Streptococcus pneumoniae [4]) [µg/mL] | Ki [5] [µM] | half-life [6] [h] | Vd [7] [L/kg] | Cmax [8] [ng/mL] | clearance [9] [mL/min/kg] | AUC (Rattus norvegicus) [ug/hr.ml] | bioavailability [10] [%] |
| --- | --- | --- | --- | --- | --- | --- | --- | --- | --- | --- | --- | --- | --- | --- |
| C[C@H]1COc2c(N3CCN(C)CC3)c(F)cc3c(=O)c(C(=O)O)cn1c23.C[C@H]1COc2c(N3CCN(C)CC3)c(F)cc3c(=O)c(C(=O)O)cn1c23.O [LEVOFLOXACIN] | 0.5 | 0.125 | 0.06 | 0.015 | 10 | – | – | – | – | – | – | – | – | – |
| COc1c(N2CC[C@@H]([C@H](C)NCCC#N)C2)ccc2c(=O)c(C(=O)O)cn(C3CC3)c12 | 0.125 (≈ 0.294 µM) | 0.03 (≈ 0.0707 µM) | 1 (≈ 2.36 µM) | 0.5 (≈ 1.18 µM) | – | 2 (≈ 4.71 µM) | 0.25 (≈ 0.589 µM) | – | – | – | – | – | – | – |
| O=C(O)c1cn(C2CC2)c2cc(N3CCNCC3)c(F)cc2c1=O [CIPROFLOXACIN] | 1 (≈ 3.02 µM) | – | 0.03 (≈ 0.0905 µM) | 0.008 (≈ 0.0241 µM) | – | 16 (≈ 48.3 µM) | – | – | – | – | – | – | – | – |
| Cc1c(N2CC[C@@H]([C@H](C)N)C2)c(F)cc2c(=O)c(C(=O)O)cn(C3CC3)c12 | 0.03 (≈ 0.0803 µM) | 0.002 (≈ 0.00536 µM) | 0.015 (≈ 0.0402 µM) | 0.004 (≈ 0.0107 µM) | – | 0.03 (≈ 0.0803 µM) | 0.002 (≈ 0.00536 µM) | – | – | – | – | – | – | – |
| CN[C@@H](C)[C@@H]1CCN(c2c(F)cc3c(=O)c(C(=O)O)cn(C4CC4)c3c2OC)C1 [PREMAFLOXACIN] | 0.06 (≈ 0.149 µM) | 0.015 (≈ 0.0372 µM) | 0.06 (≈ 0.149 µM) | 0.015 (≈ 0.0372 µM) | 40 | 0.125 (≈ 0.31 µM) | 0.008 (≈ 0.0198 µM) | > 150 | – | – | – | – | – | – |
| CC1COc2c(N3CC[C@@H]([C@H](C)N)C3)c(F)cc3c(=O)c(C(=O)O)cn1c23 (stereo partly drawn) | 0.125 (≈ 0.333 µM) | 0.015 (≈ 0.04 µM) | 0.06 (≈ 0.16 µM) | 0.008 (≈ 0.0213 µM) | 35 | 0.25 (≈ 0.666 µM) | 0.03 (≈ 0.0799 µM) | > 100 | – | – | – | – | – | – |
| COc1c(N2CC[C@@H]([C@@H](N)CC#N)C2)ccc2c(=O)c(C(=O)O)cn(C3CC3)c12 | 0.06 (≈ 0.151 µM) | 0.008 (≈ 0.0202 µM) | 0.125 (≈ 0.315 µM) | 0.06 (≈ 0.151 µM) | 30 | 0.5 (≈ 1.26 µM) | 0.03 (≈ 0.0757 µM) | > 150 | 1.8 | 0.5 | 1400 | 16 | 5.2 | 22 |
| COc1c(N2CC[C@@H](CN)C2)c(F)cc2c(=O)c(C(=O)O)cn(C3CC3)c12 | 0.06 (≈ 0.16 µM) | 0.015 (≈ 0.04 µM) | 0.125 (≈ 0.333 µM) | 0.015 (≈ 0.04 µM) | – | 1 (≈ 2.66 µM) | 0.06 (≈ 0.16 µM) | 24 | – | – | – | – | – | – |
| CC1COc2c(N3CC[C@@H]([C@H](C)NCCC#N)C3)c(F)cc3c(=O)c(C(=O)O)cn1c23 (stereo partly drawn) | 0.03 (≈ 0.07 µM) | 0.015 (≈ 0.035 µM) | 0.125 (≈ 0.292 µM) | 0.06 (≈ 0.14 µM) | 10 | 0.25 (≈ 0.583 µM) | 0.06 (≈ 0.14 µM) | > 150 | – | – | – | – | – | – |
| CCC1(CN)CN(c2c(F)cc3c(=O)c(C(=O)O)cn(C4CC4)c3c2C)C1 | 0.03 (≈ 0.0803 µM) | 0.015 (≈ 0.0402 µM) | 0.125 (≈ 0.335 µM) | 0.015 (≈ 0.0402 µM) | – | 1 (≈ 2.68 µM) | 0.06 (≈ 0.161 µM) | 45 | – | – | – | – | – | – |
| CC1COc2c(N3CC[C@@H]([C@@H](N)CC#N)C3)c(F)cc3c(=O)c(C(=O)O)cn1c23 (stereo partly drawn) | 0.06 (≈ 0.15 µM) | 0.008 (≈ 0.02 µM) | 0.125 (≈ 0.312 µM) | 0.008 (≈ 0.02 µM) | 22 | 0.125 (≈ 0.312 µM) | 0.015 (≈ 0.0375 µM) | > 150 | – | – | – | – | – | – |
| COc1c(N2CC[C@@H](CN)C2)ccc2c(=O)c(C(=O)O)cn(C3CC3)c12 | 0.25 (≈ 0.699 µM) | 0.03 (≈ 0.0839 µM) | 0.5 (≈ 1.4 µM) | 0.06 (≈ 0.168 µM) | – | 4 (≈ 11.2 µM) | 0.125 (≈ 0.35 µM) | 64 | – | – | – | – | – | – |
| COc1c(N2CC[C@@H](CNCCC#N)C2)ccc2c(=O)c(C(=O)O)cn(C3CC3)c12 | 0.25 (≈ 0.609 µM) | 0.03 (≈ 0.0731 µM) | 1 (≈ 2.44 µM) | 0.25 (≈ 0.609 µM) | – | 2 (≈ 4.87 µM) | 0.125 (≈ 0.305 µM) | – | – | – | – | – | – | – |
| Cc1c(N2CC(C)(CNCCC#N)C2)c(F)cc2c(=O)c(C(=O)O)cn(C3CC3)c12 | 0.03 (≈ 0.0727 µM) | 0.03 (≈ 0.0727 µM) | 0.125 (≈ 0.303 µM) | 0.06 (≈ 0.145 µM) | 18 | 2 (≈ 4.85 µM) | 0.125 (≈ 0.303 µM) | > 150 | – | – | – | – | – | – |
| COc1c(N2CC[C@@H]([C@@H](N)CC#N)C2)c(F)cc2c(=O)c(C(=O)O)cn(C3CC3)c12 | 0.002 (≈ 0.00483 µM) | 0.001 (≈ 0.00241 µM) | 0.03 (≈ 0.0724 µM) | 0.008 (≈ 0.0193 µM) | 29 | 0.125 (≈ 0.302 µM) | 0.008 (≈ 0.0193 µM) | > 150 | – | – | – | – | – | – |
| COc1c(N2CC[C@@H](CNCCC#N)C2)c(F)cc2c(=O)c(C(=O)O)cn(C3CC3)c12 | 0.06 (≈ 0.14 µM) | 0.03 (≈ 0.07 µM) | 0.5 (≈ 1.17 µM) | 0.125 (≈ 0.292 µM) | – | 2 (≈ 4.67 µM) | 0.125 (≈ 0.292 µM) | 106 | – | – | – | – | – | – |
| COc1c(N2CC[C@@H]([C@H](C)NCCC#N)C2)c(F)cc2c(=O)c(C(=O)O)cn(C3CC3)c12 | 0.008 (≈ 0.0181 µM) | 0.004 (≈ 0.00904 µM) | 0.06 (≈ 0.136 µM) | 0.06 (≈ 0.136 µM) | 2 | 0.125 (≈ 0.282 µM) | 0.015 (≈ 0.0339 µM) | > 150 | 2.7 | 2.5 | 1200 | 24 | 3.5 | 70 |
| CN[C@@H](CC#N)[C@@H]1CCN(c2c(F)cc3c(=O)c(C(=O)O)cn4c3c2OCC4C)C1 (stereo partly drawn) | 0.125 (≈ 0.302 µM) | 0.06 (≈ 0.145 µM) | 0.25 (≈ 0.603 µM) | 0.03 (≈ 0.0724 µM) | 19 | 2 (≈ 4.83 µM) | 0.125 (≈ 0.302 µM) | > 150 | – | – | – | – | – | – |
| CN[C@@H](CC#N)[C@@H]1CCN(c2c(F)cc3c(=O)c(C(=O)O)cn(C4CC4)c3c2OC)C1 | 0.06 (≈ 0.14 µM) | 0.008 (≈ 0.0187 µM) | 0.06 (≈ 0.14 µM) | 0.03 (≈ 0.07 µM) | 9 | 0.5 (≈ 1.17 µM) | 0.06 (≈ 0.14 µM) | > 150 | 2.4 | 1.8 | 1400 | 19 | 4.4 | 53 |
| Cc1c(N2CC[C@@H]([C@H](C)NCCC#N)C2)c(F)cc2c(=O)c(C(=O)O)cn(C3CC3)c12 | 0.008 (≈ 0.0188 µM) | 0.002 (≈ 0.00469 µM) | 0.015 (≈ 0.0352 µM) | 0.03 (≈ 0.0703 µM) | – | 0.06 (≈ 0.141 µM) | 0.008 (≈ 0.0188 µM) | 72 | – | – | – | – | – | – |
| CCC1(CNCCC#N)CN(c2c(F)cc3c(=O)c(C(=O)O)cn(C4CC4)c3c2C)C1 | 0.03 (≈ 0.0703 µM) | 0.03 (≈ 0.0703 µM) | 0.25 (≈ 0.586 µM) | 0.06 (≈ 0.141 µM) | 25 | 2 (≈ 4.69 µM) | 0.125 (≈ 0.293 µM) | > 150 | 1.4 | 1 | 2600 | 13 | 6.5 | 92 |
| Cc1c(N2CC(C)(CN)C2)c(F)cc2c(=O)c(C(=O)O)cn(C3CC3)c12 | 0.06 (≈ 0.167 µM) | 0.06 (≈ 0.167 µM) | 0.06 (≈ 0.167 µM) | 0.015 (≈ 0.0417 µM) | – | 2 (≈ 5.56 µM) | 0.06 (≈ 0.167 µM) | – | 1.3 | 2.5 | 300 | 33 | 2.5 | 18 |
| COc1c(N2CC[C@@H]([C@H](C)N)C2)c(F)cc2c(=O)c(C(=O)O)cn(C3CC3)c12 | 0.008 (≈ 0.0205 µM) | 0.002 (≈ 0.00514 µM) | 0.015 (≈ 0.0385 µM) | 0.004 (≈ 0.0103 µM) | – | 0.03 (≈ 0.077 µM) | 0.004 (≈ 0.0103 µM) | – | – | – | – | – | – | – |
| COc1c(N2CC[C@@H]([C@H](C)N)C2)ccc2c(=O)c(C(=O)O)cn(C3CC3)c12 | 0.03 (≈ 0.0808 µM) | 0.008 (≈ 0.0215 µM) | 0.06 (≈ 0.162 µM) | 0.125 (≈ 0.337 µM) | – | 0.125 (≈ 0.337 µM) | 0.015 (≈ 0.0404 µM) | – | – | – | – | – | – | – |
